ChEMBL document CHEMBL1124366, “Synthesis and biological properties of N63-carboxamides of teicoplanin antibiotics. Structure-activity relationships” (J Med Chem, 1989)
≈ marks a conversion by molar mass, not a printed value.

How the values were obtained:
Type in all cases: functional
Streptococcus pneumoniae = assay: In vitro minimum inhibitory concentration against Streptococcus pneumoniae UC41
Streptococcus pyogenes [1] = assay: Subcutaneously administration into mice infected with Streptococcus pyogenes C 203; settings: sc
In short: (§1)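 Mice (five per treatment group, five groups) infected intraperitoneally with about 10⁵ cells of Strep. pyogenes C 203, about 100× the LD50. ED50 (mg/kg) was calculated from the percentage of mice surviving at each dose on day 7.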

[2] = system: Staphylococcus epidermidis; assay: In vitro minimum inhibitory concentration against Staphylococcus epidermis ATCC 12228
Streptococcus pyogenes [3] = assay: In vitro minimum inhibitory concentration against Streptococcus pyogenes C 203
Streptococcus pyogenes [4] = assay: In vivo effective dose given perorally to mice infected with Streptococcus pyogenes C 203; settings: po; in short: as §1
Staphylococcus aureus = assay: In vitro minimum inhibitory concentration against Staphylococcus aureus Tour
Enterococcus faecalis = assay: In vitro minimum inhibitory concentration against Streptococcus faecalis ATCC 7080
Escherichia coli = assay: In vitro minimum inhibitory concentration against Escherichia coli SKF 12140
Proteus vulgaris = assay: In vitro minimum inhibitory concentration against Proteus vulgaris X 19 ATCC 881
[5] = system: Staphylococcus haemolyticus; assay: In vitro minimum inhibitory concentration against Staphylococcus hemolyticus 602 cell line; settings: strain 602

| SMILES | MIC (Streptococcus pneumoniae) | MIC [2] | MIC (Streptococcus pyogenes [3]) | MIC (Staphylococcus aureus) | MIC (Enterococcus faecalis) | MIC (Escherichia coli) | MIC (Proteus vulgaris) | ED50 (Streptococcus pyogenes [1]) | ED50 (Streptococcus pyogenes [4]) | MIC [5] |
| --- | --- | --- | --- | --- | --- | --- | --- | --- | --- | --- |
| CC(=O)N[C@@H]1[C@H](O[C@@H]2c3ccc(c(Cl)c3)Oc3cc4cc(c3O[C@@H]3O[C@@H](CO)[C@@H](O)[C@H](O)[C@@H]3NC(=O)CCCCCCC(C)C)Oc3ccc(cc3Cl)C[C@H]3NC(=O)[C@H](N)c5ccc(O)c(c5)Oc5cc(O)cc(c5)[C@H](NC3=O)C(=O)N[C@H]4C(=O)N[C@H]3C(=O)N[C@@H]2C(=O)N[C@H](C(=O)N2CCN(C)CC2)c2cc(O)cc(O[C@H]4O[C@H](CO)[C@@H](O)[C@@H](O)[C@@H]4O)c2-c2cc3ccc2O)O[C@@H](CO)[C@@H](O)[C@@H]1O | 0.12 µg/mL (≈ 0.0612 µM) | 0.12 µg/mL (≈ 0.0612 µM) | 0.06 µg/mL (≈ 0.0306 µM) | 0.12 µg/mL (≈ 0.0612 µM) | 0.06 µg/mL (≈ 0.0306 µM) | – | – | < 0.03 mg/kg | 115 mg/kg | – |
| CC(=O)N[C@@H]1[C@H](O[C@@H]2c3ccc(c(Cl)c3)Oc3cc4cc(c3O[C@@H]3O[C@@H](CO)[C@@H](O)[C@H](O)[C@@H]3NC(=O)CCCCCCC(C)C)Oc3ccc(cc3Cl)C[C@H]3NC(=O)[C@H](N)c5ccc(O)c(c5)Oc5cc(O)cc(c5)[C@H](NC3=O)C(=O)N[C@H]4C(=O)N[C@H]3C(=O)N[C@@H]2C(=O)N[C@H](C(=O)N(C)C)c2cc(O)cc(O[C@H]4O[C@H](CO)[C@@H](O)[C@@H](O)[C@@H]4O)c2-c2cc3ccc2O)O[C@@H](CO)[C@@H](O)[C@@H]1O | 0.06 µg/mL (≈ 0.0315 µM) | 0.25 µg/mL (≈ 0.131 µM) | 0.06 µg/mL (≈ 0.0315 µM) | 0.12 µg/mL (≈ 0.0629 µM) | 0.12 µg/mL (≈ 0.0629 µM) | – | – | 0.08 mg/kg | 139 mg/kg | – |
| CC(=O)N[C@@H]1[C@H](O[C@@H]2c3ccc(c(Cl)c3)Oc3cc4cc(c3O[C@@H]3O[C@@H](CO)[C@@H](O)[C@H](O)[C@@H]3NC(=O)CCCCCCC(C)C)Oc3ccc(cc3Cl)C[C@H]3NC(=O)[C@H](N)c5ccc(O)c(c5)Oc5cc(O)cc(c5)[C@H](NC3=O)C(=O)N[C@H]4C(=O)N[C@H]3C(=O)N[C@@H]2C(=O)N[C@H](C(=O)N2CCSCC2)c2cc(O)cc(O[C@H]4O[C@H](CO)[C@@H](O)[C@@H](O)[C@@H]4O)c2-c2cc3ccc2O)O[C@@H](CO)[C@@H](O)[C@@H]1O | 0.12 µg/mL (≈ 0.0611 µM) | 0.25 µg/mL (≈ 0.127 µM) | 0.06 µg/mL (≈ 0.0305 µM) | 0.12 µg/mL (≈ 0.0611 µM) | 0.12 µg/mL (≈ 0.0611 µM) | – | – | 0.08 mg/kg | 220 mg/kg | – |
| CCN(CC)CCCNC(=O)[C@H]1NC(=O)[C@H]2NC(=O)[C@H](NC(=O)[C@@H]3NC(=O)[C@H]4NC(=O)[C@@H](Cc5ccc(c(Cl)c5)Oc5cc3cc(c5O)Oc3ccc(cc3Cl)[C@H]2O[C@@H]2O[C@@H](CO)[C@@H](O)[C@H](O)[C@@H]2NC(C)=O)NC(=O)[C@H](N)c2ccc(O)c(c2)Oc2cc(O)cc4c2)c2ccc(O)c(c2)-c2c(O)cc(O)cc21 | 0.5 µg/mL (≈ 0.33 µM) | 0.06 µg/mL (≈ 0.0396 µM) | 0.12 µg/mL (≈ 0.0792 µM) | 0.12 µg/mL (≈ 0.0792 µM) | 0.25 µg/mL (≈ 0.165 µM) | 64 µg/mL (≈ 42.3 µM) | 128 µg/mL (≈ 84.5 µM) | 0.95 mg/kg | – | – |
| CCOC(=O)CNC(=O)[C@H]1NC(=O)[C@H]2NC(=O)[C@H](NC(=O)[C@@H]3NC(=O)[C@H]4NC(=O)[C@@H](Cc5ccc(c(Cl)c5)Oc5cc3cc(c5O)Oc3ccc(cc3Cl)[C@H]2O[C@@H]2O[C@@H](CO)[C@@H](O)[C@H](O)[C@@H]2NC(C)=O)NC(=O)[C@H](N)c2ccc(O)c(c2)Oc2cc(O)cc4c2)c2ccc(O)c(c2)-c2c(O)cc(O)cc21 | 1 µg/mL (≈ 0.672 µM) | 0.12 µg/mL (≈ 0.0807 µM) | 0.25 µg/mL (≈ 0.168 µM) | 0.5 µg/mL (≈ 0.336 µM) | 1 µg/mL (≈ 0.672 µM) | 128 µg/mL (≈ 86.1 µM) | > 128 µg/mL | 5 mg/kg | – | – |

Further compounds by falling MIC (Streptococcus pneumoniae), results first:

| MIC (Streptococcus pneumoniae) | MIC [2] | MIC (Streptococcus pyogenes [3]) | MIC (Staphylococcus aureus) | MIC (Enterococcus faecalis) | MIC (Escherichia coli) | MIC (Proteus vulgaris) | SMILES | ED50 (Streptococcus pyogenes [1]) | ED50 (Streptococcus pyogenes [4]) | MIC [5] |
| --- | --- | --- | --- | --- | --- | --- | --- | --- | --- | --- |
| 2 µg/mL (≈ 1.36 µM) | 0.06 µg/mL (≈ 0.0407 µM) | 0.25 µg/mL (≈ 0.17 µM) | 0.25 µg/mL (≈ 0.17 µM) | 0.5 µg/mL (≈ 0.339 µM) | > 128 µg/mL | > 128 µg/mL | COC(=O)CNC(=O)[C@H]1NC(=O)[C@H]2NC(=O)[C@H](NC(=O)[C@@H]3NC(=O)[C@H]4NC(=O)[C@@H](Cc5ccc(c(Cl)c5)Oc5cc3cc(c5O)Oc3ccc(cc3Cl)[C@H]2O[C@@H]2O[C@@H](CO)[C@@H](O)[C@H](O)[C@@H]2NC(C)=O)NC(=O)[C@H](N)c2ccc(O)c(c2)Oc2cc(O)cc4c2)c2ccc(O)c(c2)-c2c(O)cc(O)cc21 | 7 mg/kg | – | – |
| 0.25 µg/mL (≈ 0.167 µM) | 0.06 µg/mL (≈ 0.04 µM) | 0.25 µg/mL (≈ 0.167 µM) | 0.12 µg/mL (≈ 0.0801 µM) | 0.5 µg/mL (≈ 0.334 µM) | 128 µg/mL (≈ 85.4 µM) | > 128 µg/mL | CC(=O)NC1C(O[C@@H]2c3ccc(c(Cl)c3)Oc3cc4cc(c3O)Oc3ccc(cc3Cl)C[C@H]3NC(=O)[C@H](N)c5ccc(O)c(c5)Oc5cc(O)cc(c5)[C@H](NC3=O)C(=O)N[C@H]4C(=O)N[C@H]3C(=O)N[C@@H]2C(=O)N[C@H](C(=O)NCCN2CCCC2)c2cc(O)cc(O)c2-c2cc3ccc2O)OC(CO)C(O)C1O (stereo partly drawn) | 2.2 mg/kg | – | – |
| 0.12 µg/mL (≈ 0.0607 µM) | 0.12 µg/mL (≈ 0.0607 µM) | 0.06 µg/mL (≈ 0.0304 µM) | 0.12 µg/mL (≈ 0.0607 µM) | 0.12 µg/mL (≈ 0.0607 µM) | – | – | CC(=O)N[C@@H]1[C@H](O[C@@H]2c3ccc(c(Cl)c3)Oc3cc4cc(c3O[C@@H]3O[C@@H](CO)[C@@H](O)[C@H](O)[C@@H]3NC(=O)CCCCCCC(C)C)Oc3ccc(cc3Cl)C[C@H]3NC(=O)[C@H](N)c5ccc(O)c(c5)Oc5cc(O)cc(c5)[C@H](NC3=O)C(=O)N[C@H]4C(=O)N[C@H]3C(=O)N[C@@H]2C(=O)N[C@H](C(=O)NCCN2CCCC2)c2cc(O)cc(O[C@H]4O[C@H](CO)[C@@H](O)[C@@H](O)[C@@H]4O)c2-c2cc3ccc2O)O[C@@H](CO)[C@@H](O)[C@@H]1O | 0.06 mg/kg | 173 mg/kg | – |
| 0.12 µg/mL (≈ 0.0598 µM) | 0.12 µg/mL (≈ 0.0598 µM) | 0.06 µg/mL (≈ 0.0299 µM) | 0.5 µg/mL (≈ 0.249 µM) | 0.25 µg/mL (≈ 0.125 µM) | – | – | CCCCC/C=C/CCC(=O)N[C@@H]1[C@H](Oc2c3cc4cc2Oc2ccc(cc2Cl)[C@@H](O[C@@H]2O[C@@H](CO)[C@@H](O)[C@H](O)[C@@H]2NC(C)=O)[C@@H]2NC(=O)[C@H](NC(=O)[C@@H]4NC(=O)[C@H]4NC(=O)[C@@H](Cc5ccc(c(Cl)c5)O3)NC(=O)[C@H](N)c3ccc(O)c(c3)Oc3cc(O)cc4c3)c3ccc(O)c(c3)-c3c(O[C@H]4O[C@H](CO)[C@@H](O)[C@@H](O)[C@@H]4O)cc(O)cc3[C@@H](C(=O)NC(CCC(=O)O)C(=O)O)NC2=O)O[C@@H](CO)[C@@H](O)[C@@H]1O (stereo partly drawn) | – | – | 4 µg/mL (≈ 1.99 µM) |
| 0.06 µg/mL (≈ 0.0293 µM) | 0.06 µg/mL (≈ 0.0293 µM) | 0.06 µg/mL (≈ 0.0293 µM) | 0.25 µg/mL (≈ 0.122 µM) | 0.12 µg/mL (≈ 0.0586 µM) | – | – | CCCCN(CCCC)CCCNC(=O)[C@H]1NC(=O)[C@H]2NC(=O)[C@H](NC(=O)[C@@H]3NC(=O)[C@H]4NC(=O)[C@@H](Cc5ccc(c(Cl)c5)Oc5cc3cc(c5O[C@@H]3O[C@@H](CO)[C@@H](O)[C@H](O)[C@@H]3NC(=O)CCCCCCC(C)C)Oc3ccc(cc3Cl)[C@H]2O[C@@H]2O[C@@H](CO)[C@@H](O)[C@H](O)[C@@H]2NC(C)=O)NC(=O)[C@H](N)c2ccc(O)c(c2)Oc2cc(O)cc4c2)c2ccc(O)c(c2)-c2c(O[C@H]3O[C@H](CO)[C@@H](O)[C@@H](O)[C@@H]3O)cc(O)cc21 | 0.1 mg/kg | 300 mg/kg | – |
